Measurements from ChEMBL document CHEMBL3526004, “Interaction of silymarin flavonolignans with organic anion-transporting polypeptides” (Drug Metab Dispos, 2013).

Experiments:
[1] = target: T1, Solute carrier organic anion transporter family member 2B1 (Homo sapiens, UniProt O94956); experiment: Inhibition of OATP2B1 (unknown origin) expressed in MDCK2 cells assessed as reduction of [3H]estrone-3-sulfate uptake at 10 uM after 3 mins by beta-counting; format: ADME, cell-based; conditions: mdck-ii, 0.05 h
T1 sequence (O94956 whole entry): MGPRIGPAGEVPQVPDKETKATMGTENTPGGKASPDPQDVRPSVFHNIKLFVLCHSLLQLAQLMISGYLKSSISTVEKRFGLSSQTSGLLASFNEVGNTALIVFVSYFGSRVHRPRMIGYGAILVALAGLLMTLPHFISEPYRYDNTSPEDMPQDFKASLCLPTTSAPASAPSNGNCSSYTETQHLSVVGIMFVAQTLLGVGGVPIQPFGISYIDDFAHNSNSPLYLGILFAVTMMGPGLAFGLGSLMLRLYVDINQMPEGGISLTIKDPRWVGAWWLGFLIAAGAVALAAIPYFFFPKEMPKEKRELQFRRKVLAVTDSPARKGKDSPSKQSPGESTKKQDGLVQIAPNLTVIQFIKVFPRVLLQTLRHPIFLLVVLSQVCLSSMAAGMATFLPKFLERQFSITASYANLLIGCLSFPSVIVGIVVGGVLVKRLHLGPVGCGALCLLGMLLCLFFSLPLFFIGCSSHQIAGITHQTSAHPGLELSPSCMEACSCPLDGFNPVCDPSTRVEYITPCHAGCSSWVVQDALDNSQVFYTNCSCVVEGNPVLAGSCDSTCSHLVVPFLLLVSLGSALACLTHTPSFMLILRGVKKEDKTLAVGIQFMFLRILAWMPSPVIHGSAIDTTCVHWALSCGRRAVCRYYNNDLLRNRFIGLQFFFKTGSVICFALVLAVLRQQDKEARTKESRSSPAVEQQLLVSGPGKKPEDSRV
Method in brief: (§1)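 Confluent cells were washed in PBS, then given 1 µM [3H]-E2 17G (OATP1B1, OATP1B3 HEK293) or 1 µM [3H]-E1S (OATP2B1 MDCKII) with 10 µM compound in HBSS pH 7.4 for 3 min at 37°C. Uptake into mock or parental cells was subtracted after protein normalization. Results are % vehicle, mean ± SD of at least three experiments in triplicate.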

[2] = target: T2, Solute carrier organic anion transporter family member 1B1 (Homo sapiens, UniProt Q9Y6L6); experiment: Inhibition of OATP1B1 (unknown origin) expressed in HEK293 cells assessed as reduction of [3H]estradiol-17beta-glucuronide uptake at 10 uM after 3 mins by beta-counting; format: ADME, cell-based; conditions: hek293, 0.05 h; method in brief: as §1
T2 sequence (Q9Y6L6 whole entry): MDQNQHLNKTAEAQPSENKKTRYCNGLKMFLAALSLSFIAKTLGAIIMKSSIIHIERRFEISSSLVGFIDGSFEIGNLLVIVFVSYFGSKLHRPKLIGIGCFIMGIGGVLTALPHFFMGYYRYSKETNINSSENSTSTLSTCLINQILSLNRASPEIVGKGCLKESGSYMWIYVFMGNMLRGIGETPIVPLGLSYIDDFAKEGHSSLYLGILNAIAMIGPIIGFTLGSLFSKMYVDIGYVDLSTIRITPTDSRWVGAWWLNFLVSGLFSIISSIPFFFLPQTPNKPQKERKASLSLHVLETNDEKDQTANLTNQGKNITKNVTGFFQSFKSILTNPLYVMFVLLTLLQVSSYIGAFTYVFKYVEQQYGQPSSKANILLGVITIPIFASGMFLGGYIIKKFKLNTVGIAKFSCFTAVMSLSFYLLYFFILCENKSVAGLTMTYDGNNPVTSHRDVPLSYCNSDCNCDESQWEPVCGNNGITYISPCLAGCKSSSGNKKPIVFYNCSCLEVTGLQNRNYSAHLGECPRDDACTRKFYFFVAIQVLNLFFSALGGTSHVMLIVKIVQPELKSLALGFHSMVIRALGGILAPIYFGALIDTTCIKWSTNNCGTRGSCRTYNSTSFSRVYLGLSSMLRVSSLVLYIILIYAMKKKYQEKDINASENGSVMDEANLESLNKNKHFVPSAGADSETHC

[3] = target: T3, Solute carrier organic anion transporter family member 1B3 (Homo sapiens, UniProt Q9NPD5); experiment: Inhibition of OATP1B3 (unknown origin) expressed in HEK293 cells assessed as reduction of [3H]estradiol-17beta-glucuronide uptake at 10 uM after 3 mins by beta-counting; format: ADME, cell-based; conditions: hek293, 0.05 h; method in brief: as §1
T3 sequence (Q9NPD5 whole entry): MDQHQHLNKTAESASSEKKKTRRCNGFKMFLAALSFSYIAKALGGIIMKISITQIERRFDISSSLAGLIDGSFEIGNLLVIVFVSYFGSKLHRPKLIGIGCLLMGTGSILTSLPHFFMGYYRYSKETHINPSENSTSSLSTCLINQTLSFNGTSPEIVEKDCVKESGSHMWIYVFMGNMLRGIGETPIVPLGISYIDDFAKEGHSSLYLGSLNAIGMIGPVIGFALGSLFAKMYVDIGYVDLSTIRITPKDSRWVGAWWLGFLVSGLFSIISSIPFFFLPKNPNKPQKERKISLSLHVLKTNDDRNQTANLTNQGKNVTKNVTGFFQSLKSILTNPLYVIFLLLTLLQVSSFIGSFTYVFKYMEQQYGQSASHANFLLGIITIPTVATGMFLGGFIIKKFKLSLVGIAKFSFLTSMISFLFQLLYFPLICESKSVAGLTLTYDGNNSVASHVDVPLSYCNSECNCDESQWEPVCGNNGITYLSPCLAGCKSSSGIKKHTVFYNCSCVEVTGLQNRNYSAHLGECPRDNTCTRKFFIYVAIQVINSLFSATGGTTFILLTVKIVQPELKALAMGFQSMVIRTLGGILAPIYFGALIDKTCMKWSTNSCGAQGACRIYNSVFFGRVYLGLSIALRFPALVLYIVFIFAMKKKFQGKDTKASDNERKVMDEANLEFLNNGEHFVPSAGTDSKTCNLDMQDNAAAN

[4] = target: T2, Solute carrier organic anion transporter family member 1B1; experiment: Inhibition of OATP1B1 (unknown origin) expressed in HEK293 cells assessed as reduction of [3H]estradiol-17beta-glucuronide uptake after 3 mins by beta-counting; format: ADME, cell-based
Method in brief: (§2)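 Transfected HEK293 (G418) or MDCKII (hygromycin B) cells were co-incubated with 0-100 µM compound and [3H]-E2 17G (1 µM, 0.25 µCi/ml; OATP1B1, OATP1B3) or [3H]-E1S (1 µM; OATP2B1) in HBSS pH 7.4, 3 min at 37°C. OATP-negative uptake was subtracted, and results expressed as % vehicle. Two experiments were run in duplicate. IC50 came from non-linear dose-response fits.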

[5] = target: T3, Solute carrier organic anion transporter family member 1B3; experiment: Inhibition of OATP1B3 (unknown origin) expressed in HEK293 cells assessed as reduction of [3H]estradiol-17beta-glucuronide uptake after 3 mins by beta-counting; format: ADME, cell-based; method in brief: as §2
[6] = target: T1, Solute carrier organic anion transporter family member 2B1; experiment: Inhibition of OATP2B1 (unknown origin) expressed in MDCK2 cells assessed as reduction of [3H]estrone-3-sulfate uptake after 3 mins by beta-counting; format: ADME, cell-based, MDCK-II; method in brief: as §2

`COc1cc([C@H]2Oc3ccc([C@H]4Oc5cc(O)cc(O)c5C(=O)[C@@H]4O)cc3O[C@@H]2CO)ccc1O` [ISOSILYBIN A] was tested. Which “inhibition (INH)” value [1] did it give?
The value was “Active”.

And the “inhibition (INH)” value [2]?
The value was “Active”.

For `COc1cc([C@@H]2Oc3ccc([C@H]4Oc5cc(O)cc(O)c5C(=O)[C@@H]4O)cc3O[C@H]2CO)ccc1O` [ISOSILYBIN B], which “inhibition (INH)” value [1] is on record?
The value was “Active”.

And the “inhibition (INH)” value [2]?
The value was “Active”.

And the “inhibition (INH)” value [3]?
Its value is “Active”.

Which “inhibition (INH)” value [1] does the source give for `COc1cc(C2Oc3c(O)cc([C@H]4Oc5cc(O)cc(O)c5C(=O)[C@@H]4O)cc3C2CO)ccc1O` (stereo not given in full) [SILICRISTIN] here?
Its value is “Active”.

And the IC50 [4]?
Its IC50 is 9 µM.

What about the IC50 [5] of the same compound?
Its IC50 is 36.4 µM.

What about the “inhibition (INH)” value [2] of the same compound?
Its value is “Not Active”.

What about the IC50 [6] of the same compound?
The IC50 was 3.6 µM.
